Publication PMC7227796 (ACS chemical neuroscience, 2020)
Like-named read-outs stand apart in the source and are kept apart here. Marks after values point to notes of the source that are not given here.

Tests used:
native NMDA receptors = assay: Radioligand binding at native NMDA receptors; design: species or system rat; settings: for Ki: read-out: NMDA Ki, native iGluRs (synaptosomes); for Ki / NMDA pKi with SEM (in brackets): rat synaptosomes, [3H]CGP-39653
Summary of the method: (§1)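 Rat cortical synaptosomal membranes were labelled with 5 nM [3H]AMPA (AMPA), 5 nM [3H]KA (KA) or [3H]CGP39653 (NMDA). Test compound was run at 12–16 concentrations in triplicate, with three to six independent experiments. Cpm were fitted by nonlinear regression. Values are reported as pIC50 for AMPA and KA and as pKi for NMDA, each as mean with SEM.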

GluK1 = GluK1 (Rattus norvegicus, UniProt P22756); assay: Radioligand binding at recombinant homomeric GluK1; settings: for GluK1 % specific binding (Table 5): [3H]NF608, mean ± SD, ligand concentration not given
Summary of the method: (§2)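 Membranes from sf9 cells expressing rat homomeric GluK1, GluK2 or GluK3 were incubated in 50 mM Tris-HCl, pH 7.1, for 2 h at 4 °C. Radioligand was [3H]-(S)-NF608 for GluK1 and [3H]kainic acid for GluK2 and GluK3. Samples were filtered on GF/B, washed twice with ice-cold buffer, dried for 1 h at 70 °C and counted by scintillation. Ki came from 12–16-point triplicate curves. Single-point % specific binding is mean ± SD of three experiments, at 10 μM test compound where stated.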

GluK2 = GluK2 (Rattus norvegicus, UniProt P42260); assay: Radioligand binding at recombinant homomeric GluK2; settings: for GluK2 % specific binding (Table 5): mean ± SD, ligand concentration not given
Summary of the method: as §2

GluK3 = GluK3 (Rattus norvegicus, UniProt P42264); assay: Radioligand binding at recombinant homomeric GluK3; settings: for GluK3 % specific binding (Table 5): mean ± SD, ligand concentration not given
Summary of the method: as §2

native KA receptors = assay: Radioligand binding at native KA receptors; settings: rat synaptosomes, [3H]KA
Summary of the method: as §1

native AMPA receptors = assay: Radioligand binding at native AMPA receptors; settings: rat synaptosomes, [3H]AMPA; for IC50: read-out: AMPA IC50, native iGluRs (synaptosomes)
Summary of the method: as §1

[1] = biological target: GluN1/GluN2A NMDA receptor (Rattus norvegicus, UniProt P35439+Q00959); assay: Two-electrode voltage-clamp recordings, Xenopus oocytes expressing GluN1/GluN2A; format: cell-based
Summary of the method: (§3)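 Xenopus oocytes were injected with rat GluN1-1a and GluN2A, 2B, 2C or 2D cRNA at a 1:2 ratio. Two-electrode voltage clamp was run 2–6 days later at room temperature and −40 mV. Bath was 90 NaCl, 1 KCl, 10 HEPES, 0.5 BaCl2, 0.01 EDTA (mM), pH 7.4. Currents were evoked by 1 μM glutamate plus 100 μM glycine, with test compound gravity-perfused. Hill fits gave IC50 per oocyte (5–6 oocytes). Ki was derived by Cheng-Prusoff using earlier glutamate EC50 values.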

[2] = biological target: GluN1/GluN2D NMDA receptor (Rattus norvegicus, UniProt P35439+Q62645); assay: Two-electrode voltage-clamp recordings, Xenopus oocytes expressing GluN1/GluN2D; format: cell-based
Summary of the method: as §3

[3] = biological target: GluN1/GluN2B NMDA receptor (Rattus norvegicus, UniProt P35439+Q00960); assay: Two-electrode voltage-clamp recordings, Xenopus oocytes expressing GluN1/GluN2B; format: cell-based
Summary of the method: as §3

[4] = biological target: GluN1/GluN2C NMDA receptor (Rattus norvegicus, UniProt P35439+Q00961); assay: Two-electrode voltage-clamp recordings, Xenopus oocytes expressing GluN1/GluN2C; format: cell-based
Summary of the method: as §3

[5] = 10 μM ligand concentration, [3H]KA, mean ± SD (Tables 2, 4)
[6] = read-out: GluK2 Ki, cloned homomeric iGluRs, [3H]KA, mean ± SEM
[7] = read-out: GluK3 Ki, cloned homomeric iGluRs, [3H]KA, mean ± SEM

Sequence of GluK2 (P42260 32-908): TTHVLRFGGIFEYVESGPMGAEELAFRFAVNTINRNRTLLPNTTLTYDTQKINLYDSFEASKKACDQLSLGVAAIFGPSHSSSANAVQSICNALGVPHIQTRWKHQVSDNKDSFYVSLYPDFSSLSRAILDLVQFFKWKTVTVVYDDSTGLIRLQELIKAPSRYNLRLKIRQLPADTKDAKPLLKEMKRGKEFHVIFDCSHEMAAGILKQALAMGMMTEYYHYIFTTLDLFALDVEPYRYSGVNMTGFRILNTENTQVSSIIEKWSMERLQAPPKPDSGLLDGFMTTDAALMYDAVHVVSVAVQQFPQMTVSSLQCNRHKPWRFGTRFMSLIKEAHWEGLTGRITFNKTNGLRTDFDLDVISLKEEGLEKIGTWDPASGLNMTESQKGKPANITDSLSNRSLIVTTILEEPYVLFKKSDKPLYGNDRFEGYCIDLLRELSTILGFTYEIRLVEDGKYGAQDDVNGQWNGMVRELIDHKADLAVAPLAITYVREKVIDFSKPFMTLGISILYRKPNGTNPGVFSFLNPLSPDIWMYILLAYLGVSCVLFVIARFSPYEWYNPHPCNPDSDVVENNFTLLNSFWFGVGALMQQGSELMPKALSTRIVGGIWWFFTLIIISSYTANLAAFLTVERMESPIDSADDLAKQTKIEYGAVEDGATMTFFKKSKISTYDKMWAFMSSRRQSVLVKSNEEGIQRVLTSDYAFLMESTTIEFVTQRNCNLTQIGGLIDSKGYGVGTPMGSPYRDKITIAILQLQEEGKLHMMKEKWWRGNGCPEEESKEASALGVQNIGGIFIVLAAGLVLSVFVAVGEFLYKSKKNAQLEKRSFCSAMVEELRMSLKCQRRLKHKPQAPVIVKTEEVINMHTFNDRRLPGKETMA
Sequence of GluK3 (P42264 32-919): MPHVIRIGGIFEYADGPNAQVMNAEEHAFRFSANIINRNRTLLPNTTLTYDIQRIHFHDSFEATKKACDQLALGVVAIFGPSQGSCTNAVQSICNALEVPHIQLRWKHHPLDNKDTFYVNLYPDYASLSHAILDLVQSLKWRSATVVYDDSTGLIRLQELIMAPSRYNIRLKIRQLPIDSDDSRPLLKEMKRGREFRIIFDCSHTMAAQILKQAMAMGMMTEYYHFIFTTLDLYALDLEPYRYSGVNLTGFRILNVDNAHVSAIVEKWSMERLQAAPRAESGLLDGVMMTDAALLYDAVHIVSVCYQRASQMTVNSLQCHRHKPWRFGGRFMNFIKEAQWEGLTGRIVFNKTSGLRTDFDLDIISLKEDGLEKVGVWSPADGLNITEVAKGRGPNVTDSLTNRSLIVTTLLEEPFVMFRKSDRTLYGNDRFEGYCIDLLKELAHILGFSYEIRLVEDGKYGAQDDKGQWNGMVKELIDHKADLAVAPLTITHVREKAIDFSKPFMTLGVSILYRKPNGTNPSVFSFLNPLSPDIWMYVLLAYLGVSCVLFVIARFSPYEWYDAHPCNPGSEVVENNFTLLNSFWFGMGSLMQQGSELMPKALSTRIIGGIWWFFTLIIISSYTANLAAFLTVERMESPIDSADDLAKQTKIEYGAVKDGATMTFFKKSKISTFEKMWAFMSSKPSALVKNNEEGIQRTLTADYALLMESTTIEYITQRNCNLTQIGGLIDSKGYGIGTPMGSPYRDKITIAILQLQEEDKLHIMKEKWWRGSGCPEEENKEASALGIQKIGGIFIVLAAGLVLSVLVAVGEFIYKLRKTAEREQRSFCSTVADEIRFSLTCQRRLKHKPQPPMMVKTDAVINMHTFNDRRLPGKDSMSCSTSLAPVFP
Sequence of GluN1/GluN2A NMDA receptor (Q00959 23-1464, other chains not shown): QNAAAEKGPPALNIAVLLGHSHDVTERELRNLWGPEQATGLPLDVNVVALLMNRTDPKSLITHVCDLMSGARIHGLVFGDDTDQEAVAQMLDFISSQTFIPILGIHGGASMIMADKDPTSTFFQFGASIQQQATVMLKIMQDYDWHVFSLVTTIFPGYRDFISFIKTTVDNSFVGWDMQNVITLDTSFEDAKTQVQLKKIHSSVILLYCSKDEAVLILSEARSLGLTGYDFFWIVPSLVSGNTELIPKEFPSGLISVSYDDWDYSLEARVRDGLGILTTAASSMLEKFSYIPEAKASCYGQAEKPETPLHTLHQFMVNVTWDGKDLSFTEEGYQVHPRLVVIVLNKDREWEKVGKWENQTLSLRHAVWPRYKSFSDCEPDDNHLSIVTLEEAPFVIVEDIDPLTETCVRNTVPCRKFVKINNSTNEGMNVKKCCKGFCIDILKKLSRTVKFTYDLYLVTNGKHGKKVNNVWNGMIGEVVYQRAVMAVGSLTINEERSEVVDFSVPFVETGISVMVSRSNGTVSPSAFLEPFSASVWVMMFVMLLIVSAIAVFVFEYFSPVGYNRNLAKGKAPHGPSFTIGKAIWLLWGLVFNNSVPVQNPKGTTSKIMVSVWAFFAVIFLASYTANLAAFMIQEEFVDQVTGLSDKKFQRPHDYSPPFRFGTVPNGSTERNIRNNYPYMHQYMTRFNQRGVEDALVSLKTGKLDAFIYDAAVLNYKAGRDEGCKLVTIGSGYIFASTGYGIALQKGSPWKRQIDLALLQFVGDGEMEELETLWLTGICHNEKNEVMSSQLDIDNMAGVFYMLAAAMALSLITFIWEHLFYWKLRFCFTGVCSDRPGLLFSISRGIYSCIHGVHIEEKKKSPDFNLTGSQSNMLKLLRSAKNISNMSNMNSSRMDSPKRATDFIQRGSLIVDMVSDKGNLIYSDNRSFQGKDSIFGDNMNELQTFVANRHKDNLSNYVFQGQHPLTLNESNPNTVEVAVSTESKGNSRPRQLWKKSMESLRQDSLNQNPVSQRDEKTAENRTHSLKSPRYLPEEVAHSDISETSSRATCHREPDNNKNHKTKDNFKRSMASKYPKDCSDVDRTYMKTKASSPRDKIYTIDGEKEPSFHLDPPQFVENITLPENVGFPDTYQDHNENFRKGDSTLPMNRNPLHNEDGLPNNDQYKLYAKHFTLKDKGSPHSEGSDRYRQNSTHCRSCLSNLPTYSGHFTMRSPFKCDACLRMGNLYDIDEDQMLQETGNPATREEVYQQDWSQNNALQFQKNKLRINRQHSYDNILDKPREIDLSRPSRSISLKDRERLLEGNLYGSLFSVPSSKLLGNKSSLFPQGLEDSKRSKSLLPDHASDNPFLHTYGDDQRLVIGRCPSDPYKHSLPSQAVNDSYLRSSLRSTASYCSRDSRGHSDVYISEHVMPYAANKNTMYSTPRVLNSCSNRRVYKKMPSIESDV
Sequence of GluN1/GluN2B NMDA receptor (Q00960 27-1482, other chains not shown): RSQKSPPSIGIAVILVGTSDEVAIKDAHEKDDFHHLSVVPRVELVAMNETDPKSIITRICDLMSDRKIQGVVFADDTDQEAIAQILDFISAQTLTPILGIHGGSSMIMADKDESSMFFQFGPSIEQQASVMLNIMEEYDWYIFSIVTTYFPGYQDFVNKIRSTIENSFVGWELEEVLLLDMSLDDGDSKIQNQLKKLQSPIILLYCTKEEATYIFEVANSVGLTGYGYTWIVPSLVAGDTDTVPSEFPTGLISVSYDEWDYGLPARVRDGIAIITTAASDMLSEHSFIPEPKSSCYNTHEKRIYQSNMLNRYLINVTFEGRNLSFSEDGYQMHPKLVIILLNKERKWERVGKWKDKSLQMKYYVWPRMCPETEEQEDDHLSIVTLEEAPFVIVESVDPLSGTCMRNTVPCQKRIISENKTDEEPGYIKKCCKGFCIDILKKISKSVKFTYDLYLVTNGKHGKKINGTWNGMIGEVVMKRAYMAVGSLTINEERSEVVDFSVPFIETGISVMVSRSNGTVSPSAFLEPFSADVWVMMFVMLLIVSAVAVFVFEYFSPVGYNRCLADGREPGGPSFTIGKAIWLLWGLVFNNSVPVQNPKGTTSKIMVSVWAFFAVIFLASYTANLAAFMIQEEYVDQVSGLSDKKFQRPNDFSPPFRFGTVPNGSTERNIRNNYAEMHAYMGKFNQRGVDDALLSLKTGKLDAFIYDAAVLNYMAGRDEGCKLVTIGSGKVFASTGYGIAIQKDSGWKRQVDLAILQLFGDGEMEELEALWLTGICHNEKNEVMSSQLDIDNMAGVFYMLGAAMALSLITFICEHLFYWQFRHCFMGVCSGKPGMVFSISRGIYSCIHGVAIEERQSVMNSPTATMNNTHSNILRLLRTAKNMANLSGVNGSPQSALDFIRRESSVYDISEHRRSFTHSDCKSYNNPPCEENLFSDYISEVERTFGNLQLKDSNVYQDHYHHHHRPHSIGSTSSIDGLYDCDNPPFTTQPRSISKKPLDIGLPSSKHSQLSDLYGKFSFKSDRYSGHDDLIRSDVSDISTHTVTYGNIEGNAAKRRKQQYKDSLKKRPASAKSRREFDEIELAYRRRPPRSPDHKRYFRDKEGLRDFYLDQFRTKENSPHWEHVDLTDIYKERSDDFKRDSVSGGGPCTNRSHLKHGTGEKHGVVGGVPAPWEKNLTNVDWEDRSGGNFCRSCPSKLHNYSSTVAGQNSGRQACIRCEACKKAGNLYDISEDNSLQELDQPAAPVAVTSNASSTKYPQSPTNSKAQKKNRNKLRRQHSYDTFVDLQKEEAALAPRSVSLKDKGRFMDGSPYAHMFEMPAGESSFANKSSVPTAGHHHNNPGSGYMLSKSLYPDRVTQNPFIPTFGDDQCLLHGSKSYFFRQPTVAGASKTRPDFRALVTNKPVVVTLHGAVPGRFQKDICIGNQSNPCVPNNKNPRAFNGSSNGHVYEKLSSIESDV

Compound | Ki (native NMDA receptors) | KA IC50, native iGluRs (synaptosomes) (native KA receptors) | IC50 (native AMPA receptors) | NMDA pKi with SEM (in brackets) (native NMDA receptors) | KA pIC50 with SEM (in brackets) (native KA receptors) | AMPA pIC50 with SEM (in brackets) (native AMPA receptors) | Ki (GluK1) | Ki (GluK2) | Ki (GluK3) | further results
(2S,3R)-3-(4-Amino-3-carboxyphenyl)pyrrolidine-2-carboxylic acid dihydrochloride [4g] | > 100 µM | >100 µM | > 100 µM |  |  |  |  |  |  | GluK1 % specific binding (GluK1; 10 μM ligand concentration, [3H]NF608, mean ± SD (Table 2)): (70 ± 16)^d %; GluK2 % specific binding (GluK2; [5]): (77 ± 5)^d %; GluK3 % specific binding (GluK3; [5]): (64 ± 4)^d %
Cl.O=C(O)c1cc(NC(=O)c2ccccc2)cc([C@H]2CCN[C@@H]2C(=O)O)c1 (racemic) [(±)-5m, (±)-2,3-trans-3-(3-Benzamido-5-carboxyphenyl)pyrrolidine-2-carboxylic acid hydrochloride] | 6.9 µM | 16 µM | 24 µM | 5.16±0.04 | 4.81±0.03 | 4.63±0.04 |  |  |  | Ki (GluK2; [6]): ~100 µM; Ki (GluK3; [7]): 3.95 ± 0.2 µM
Cl.O=C(O)c1cc(-c2cnn[nH]2)cc([C@H]2CCN[C@@H]2C(=O)O)c1 [5d, (2S,3R)-3-(3-Carboxy-5-(1H-1,2,3-triazol-5-yl)phenyl)pyrrolidine-2-carboxylic acid hydrochloride] | 0.83 µM | 20 µM | 21 µM | 6.08±0.05 | 4.71±0.06 | 4.69 ±0.04 | > 50 µM | > 100 µM | 10 to 50 µM | IC50 [1]: 1.36 ± 0.06 µM; IC50 [2]: 18.5 ± 1.54 µM; IC50 [3]: 3.51 ± 0.18 µM; increase in affinity for native NMDA receptors (native NMDA receptors; compared to 4a): 7 fold; selectivity/preference for NMDA receptors over AMPA and KA receptors (native NMDA receptors; native receptors): 24 fold; IC50 [4]: 7.28 ± 0.17 µM
O=C(O)c1cccc([C@H]2[C@H](CCO)CN[C@@H]2C(=O)O)c1 [9d, (2S,3R,4S)-3-(3-Carboxyphenyl)-4-(2-hydroxyethyl)pyrrolidine-2-carboxylic acid] | 61 µM | 13 µM | 35 µM | 4.22 ± 0.03 | 4.89 ± 0.3 | 4.47 ± 0.007 | > 10 µM | > 100 µM | > 10 µM | GluK1 % specific binding (Table 5) (GluK1): 60 ± 6%; GluK2 % specific binding (Table 5) (GluK2; [3H]KA): 93 ± 7%; GluK3 % specific binding (Table 5) (GluK3; [3H]KA): 57 ± 2%
Cl.O=C(O)c1cc([C@H]2CCN[C@@H]2C(=O)O)cc(C(=O)O)c1Cl [6b, 5-((2S,3R)-2-Carboxypyrrolidin-3-yl)-2-chloroisophthalic acid hydrochloride] | 0.16 µM | >100 µM | > 100 µM | 6.82 ± 0.08 |  |  | ≥ 100 µM | ≥ 100 µM | > 50 µM | IC50 [1]: 0.2 ± 0.02 µM; Ki [1]: 0.2 µM; IC50 [2]: 5.15 ± 0.23 µM; IC50 [3]: 0.75 ± 0.04 µM; IC50 [4]: 1.33 ± 0.03 µM
Cl.O=C(O)C[C@@H]1CN[C@H](C(=O)O)[C@H]1c1cccc(C(=O)O)c1 [9e, (2S,3R,4S)-4-(Carboxymethyl)-3-(3-carboxyphenyl)pyrrolidine-2-carboxylic acid hydrochloride] | > 100 µM | >100 µM | > 100 µM |  |  |  | > 100 µM | > 100 µM | > 100 µM | GluK1 % specific binding (Table 5) (GluK1): 93 ± 3%; GluK2 % specific binding (Table 5) (GluK2; [3H]KA): 97 ± 7%; GluK3 % specific binding (Table 5) (GluK3; [3H]KA): 95 ± 3%
Cl.O=C(O)c1cc(NS(=O)(=O)c2ccccn2)cc([C@H]2CCN[C@@H]2C(=O)O)c1 (racemic) [(±)-5l, (±)-2,3-trans-3-(3-Carboxy-5-(pyridine-2-sulfonamido)phenyl)pyrrolidine-2-carboxylic acid hydrochloride] | 36 µM | >100 µM | 27 µM | 4.46±0.08 |  | 4.57±0.04 |  |  |  | Ki (GluK2; [6]): ~100 µM; Ki (GluK3; [7]): 14 ± 0.9 µM
Cc1ccc(S(=O)(=O)Nc2cc(C(=O)O)cc([C@H]3CCN[C@@H]3C(=O)O)c2)cc1.Cl (racemic) [(±)-5k, (±)-2,3-trans-(3-Carboxy-5-((4-methylphenyl)sulfonamido)phenyl)pyrrolidine-2-carboxylic acid hydrochloride] | 15 µM | >100 µM | 23 µM | 4.82±0.03 |  | 4.65±0.09 |  |  |  | Ki (GluK2; [6]): 19 µM; Ki (GluK3; [7]): 10.9 ± 0.5 µM
Cl.O=C(O)c1cc([C@H]2CCN[C@@H]2C(=O)O)cc(Br)c1Cl [6a, (2S,3R)-3-(3-Bromo-5-carboxy-4-chlorophenyl)pyrrolidine-2-carboxylic acid hydrochloride] | 1 to 10 µM | >100 µM | > 100 µM |  |  |  | ≥ 100 µM | ≥ 100 µM | ≥ 100 µM | 
O=C(O)c1cccc([C@H]2[C@H](CCNCc3ccccc3)CN[C@@H]2C(=O)O)c1 [9c, (2S,3R,4S)-4-(2-(Benzylamino)ethyl)-3-(3-carboxyphenyl)pyrrolidine-2-carboxylic acid] | > 100 µM |  | 15 µM |  |  | 4.83 ± 0.05 | 2.98 ± 0.96 µM | > 100 µM | 2.46 ± 0.54 µM | GluK2 % specific binding (Table 5) (GluK2; [3H]KA): 86 ± 6%
Cl.Cl.Nc1cc(C(=O)O)cc([C@H]2CCN[C@@H]2C(=O)O)c1 (racemic) [(±)-5j, (±)-2,3-trans-(3-Amino-5-carboxyphenyl)pyrrolidine-2-carboxylic acid dihydrochloride] | 14 µM | 86 µM | 52 µM | 4.87±0.05 | 4.07±0.04 | 4.29±0.07 |  |  |  | Ki (GluK2; [6]): > 100 µM; Ki (GluK3; [7]): 19.3 ± 0.9 µM
Cl.O=C(O)c1cc(Br)cc([C@H]2CCN[C@@H]2C(=O)O)c1 [5b, (2S,3R)-3-(3-Bromo-5-carboxyphenyl)pyrrolidine-2-carboxylic acid hydrochloride] | 2.4 µM | 10 µM | 26 µM | 5.63 ±0.05 | 4.99 ± 0.04 | 4.60 ± 0.04 | 5.88 ± 0.6 µM | > 100 µM | 2.42 ± 0.11 µM | 
O=C(O)C(F)(F)F.O=C(O)c1ccc([C@H]2CCN[C@@H]2C(=O)O)cc1 [compound 7, (2S,3R)-3-(4-Carboxyphenyl)pyrrolidine-2-carboxylic acid trifluoro acetic acid] | 8.5 µM | >100 µM | > 100 µM |  |  |  | > 100 µM | > 100 µM | > 100 µM | IC50 [1]: 45 ± 1.5 µM; IC50 [2]: 159 ± 8.7 µM; IC50 [3]: 165 ± 14.1 µM; IC50 [4]: 193 ± 6.1 µM
CNCC[C@@H]1CN[C@H](C(=O)O)[C@H]1c1cccc(C(=O)O)c1 [9b, (2S,3R,4S)-3-(3-Carboxyphenyl)-4-(2-(methylamino)ethyl)pyrrolidine-2-carboxylic acid] | > 100 µM | >100 µM | 69 µM |  |  | 4.16 ± 0.02 | ~10 µM | > 100 µM | > 100 µM | GluK1 % specific binding (Table 5) (GluK1): 50 ± 6%; GluK2 % specific binding (Table 5) (GluK2; [3H]KA): 99 ± 6%; GluK3 % specific binding (Table 5) (GluK3; [3H]KA): 83 ± 6%
